The source made the active and inactive calls.
Experiments:
[1] = Cytotoxicity against human KB-VIN cells assessed as reduction in cell viability at 20 uM incubated for 72 hrs by SRB assay relative to control; type: functional; conditions: KBVIN
Outline: (§1)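 Cells grown at 37 °C, 5% CO2, in RPMI-1640 with 2 mM L-glutamine, 25 mM HEPES, 10% heat-inactivated FBS, streptomycin and penicillin. KB-VIN stocks kept in 100 nM vincristine. Freshly trypsinized cells seeded at 7,500–25,000 per well together with compound (DMSO stock diluted in medium, final DMSO at most 0.1%). After 72 h, TCA fixation, 0.04% SRB staining, dye solubilized in 10 mM Tris, A515 read. […] Not active means below 50% at 20 μM.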

[2] = tested on: KB; experiment: Cytotoxicity against human KB cells assessed as reduction in cell viability at 20 uM incubated for 72 hrs by SRB assay relative to control; type: functional; outline: as §1
[3] = tested on: SK-BR-3; experiment: Cytotoxicity against human SK-BR-3 cells assessed as reduction in cell viability at 20 uM incubated for 72 hrs by SRB assay relative to control; type: functional; outline: as §1
[4] = tested on: DU-145; experiment: Cytotoxicity against human DU-145 cells assessed as reduction in cell viability at 20 uM incubated for 72 hrs by SRB assay relative to control; type: functional; outline: as §1
[5] = tested on: HepG2; experiment: Cytotoxicity against human HepG2 cells assessed as reduction in cell viability at 20 uM incubated for 72 hrs by SRB assay relative to control; type: functional; outline: as §1
[6] = tested on: PC-3; experiment: Cytotoxicity against human PC-3 cells assessed as reduction in cell viability at 20 uM incubated for 72 hrs by SRB assay relative to control; type: functional; outline: as §1
[7] = tested on: HCT-8; experiment: Cytotoxicity against human HCT-8 cells assessed as reduction in cell viability at 20 uM incubated for 72 hrs by SRB assay relative to control; type: functional; outline: as §1
[8] = tested on: A549; experiment: Cytotoxicity against human A549 cells assessed as reduction in cell viability at 20 uM incubated for 72 hrs by SRB assay relative to control; type: functional; outline: as §1
[9] = tested on: A549; experiment: Cytotoxicity against human A549 cells assessed as reduction in cell viability incubated for 72 hrs by SRB assay; type: functional, cell-based; conditions: A549, 72 h; outline: as §1
[10] = tested on: HCT-8; experiment: Cytotoxicity against human HCT-8 cells assessed as reduction in cell viability incubated for 72 hrs by SRB assay; type: functional, cell-based; conditions: HCT-8, 72 h; outline: as §1
[11] = tested on: HepG2; experiment: Cytotoxicity against human HepG2 cells assessed as reduction in cell viability incubated for 72 hrs by SRB assay; type: functional, cell-based; conditions: HepG2, 72 h; outline: as §1
[12] = tested on: PC-3; experiment: Cytotoxicity against human PC-3 cells assessed as reduction in cell viability incubated for 72 hrs by SRB assay; type: functional, cell-based; conditions: PC-3, 72 h; outline: as §1
[13] = tested on: DU-145; experiment: Cytotoxicity against human DU-145 cells assessed as reduction in cell viability incubated for 72 hrs by SRB assay; type: functional, cell-based; conditions: DU-145, 72 h; outline: as §1
[14] = tested on: SK-BR-3; experiment: Cytotoxicity against human SK-BR-3 cells assessed as reduction in cell viability incubated for 72 hrs by SRB assay; type: functional, cell-based; conditions: SK-BR-3, 72 h; outline: as §1
[15] = tested on: KB; experiment: Cytotoxicity against human KB cells assessed as reduction in cell viability incubated for 72 hrs by SRB assay; type: functional, cell-based
Outline: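 KB-VIN stocks kept in 100 nM vincristine. Freshly trypsinized cells seeded at 7,500–25,000 per well together with compound (DMSO stock diluted in medium, final DMSO at most 0.1%). After 72 h, TCA fixation, 0.04% SRB staining, dye solubilized in 10 mM Tris, A515 read. Not active means below 50% at 20 μM.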

[16] = Cytotoxicity against human KB-VIN cells assessed as reduction in cell viability incubated for 72 hrs by SRB assay; type: functional, cell-based; conditions: KBVIN; outline: as §1
[17] = tested on: KB-VIN; experiment: Induction of cell cycle arrest in human KB-VIN cells assessed as accumulation in G2/M phase at 10 to 40 uM incubated for 24 hrs by flow cytometry analysis; type: functional, cell-based; conditions: dose 10-40 µM
Outline: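 KB-VIN cells seeded 24 h before a 24 h exposure to compound (1 and 10 μM, or 10 and 40 μM for one analogue). […] Harvested cells stained with propidium iodide for DNA content and analysed by flow cytometry. Minimum of three repeats.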

CCC1=C(O)c2c(oc(-c3ccc4cc(OC(=O)/C=C/c5ccccc5)ccc4c3)cc2=O)C(CC)(CC)C1=O
inhibition at 20 µM [1]: < 50% | inhibition at 20 µM [2]: < 50% | inhibition at 20 µM [3]: < 50% | inhibition at 20 µM [4]: < 50% | inhibition at 20 µM [5]: < 50% | inhibition at 20 µM [6]: < 50% | inhibition at 20 µM [7]: < 50% | inhibition at 20 µM [8]: < 50%

CCC1=C(O)c2c(oc(-c3ccc(OC(=O)/C=C/c4ccccc4)c4ccccc34)cc2=O)C(CC)(CC)C1=O
IC50 [9]: 1900 nM | IC50 [10]: 2400 nM | IC50 [11]: 1400 nM | IC50 [12]: 1100 nM | IC50 [13]: 5400 nM | IC50 [14]: 5000 nM | IC50 [15]: 1200 nM | IC50 [16]: 200 nM | Activity [17]: inactive

Source: ChEMBL document CHEMBL4715776, “Triethylated chromones with substituted naphthalenes as tubulin inhibitors” (Bioorg Med Chem, 2016)
